Experimental findings from ChEMBL document CHEMBL4007447, “Synthesis, biological evaluation and molecular docking study of N-(2-methoxyphenyl)-6-((4-nitrophenyl)sulfonyl)benzamide derivatives as potent HIV-1 Vif antagonists” (Eur J Med Chem, 2017) are described below.

Data set [1] deals with Human immunodeficiency virus 1. Put plainly: Antiviral activity against HIV1 subtype B NL4-3 infected in human H9 cells assessed as reduction in p24 level after 7 days by ELISA. To be noted: Human immunodeficiency virus 1, subtype B NL4-3, H9, 168 h. It counts as functional, cell-based. The method in brief:
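H9 cells infected with NL4-3 at MOI 0.03 for 2 h, washed three times, then seeded at 4×10^4 cells/well with serially diluted compound. Incubated 7 days; supernatant p24 measured by in-house ELISA and EC50 calculated. Three separate experiments, mean ± standard deviation.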
(An ELISA detects its analyte on a solid surface through an enzyme-linked reagent.)

Data set [2] in a line: Therapeutic index, ratio of CC50 for human H9 cells to EC50 for HIV1 subtype B NL4-3 infected in human H9 cells. The gist of the method:
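Ratio of CC50 to EC50, both measured in H9 cells: MTT cytotoxicity over seven days, and p24 ELISA after 7 days of NL4-3 infection at MOI 0.03.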

Data set [3] can be described thus: Cytotoxicity against human H9 cells assessed as reduction in cell viability after 7 days by MTT assay. It counts as cell-based. The gist of the method: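 MTT viability assay. H9 at 4×10^4 cells/well or PHA-stimulated PBMCs at 5×10^5 cells/well were incubated with serially diluted compound at 37 °C, 5% CO2 for seven days before MTT read-out. CC50 was calculated; mean ± standard deviation of three separate experiments.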
Background: Formazan colour is commonly taken as a measure of viable cells.

Molecules are shown by their SMILES. pEC50: −log10 of the molar value.

For the molecule `COc1ccccc1NC(=O)c1c(NCCO)cccc1S(=O)(=O)c1ccc([N+](=O)[O-])cc1`, in data set [1], the pEC50 was 3.67. In addition, the “Ratio CC50/EC50” value in data set [2] turned out to be 0.713. In addition, the CC50 at 168 h in data set [3] amounted to 154 µM.
Consider `CNc1cccc(S(=O)(=O)c2ccc([N+](=O)[O-])cc2)c1C(=O)Nc1ccccc1OC`, for which, in data set [1], the negative-log EC50 (pEC50) is 3.56. Besides, the CC50 at 168 h in data set [3] was determined as 200 µM.
Regarding `COc1ccccc1NC(=O)c1c(NS(=O)(=O)c2ccccc2)cccc1Sc1ccc([N+](=O)[O-])cc1`, the negative logarithm of the EC50 (pEC50) in data set [1] is 3.73.
Regarding `COc1ccccc1NC(=O)c1c(N)cccc1Sc1ccc([N+](=O)[O-])cc1`, the pEC50 in data set [1] was 5.73. Also, the “Ratio CC50/EC50” value in data set [2] is 207. The CC50 at 168 h in data set [3] was determined as 387 µM.
On the same counts, the results for `COc1ccccc1NC(=O)c1c(NCCN)cccc1S(=O)(=O)c1ccc([N+](=O)[O-])cc1` are 3.67, 0.986 and 211 µM.
As to `COc1ccccc1NC(=O)c1cscc1Sc1ccc([N+](=O)[O-])cc1`, the pEC50 in data set [1] was 4.29. Moreover, in data set [2], the “Ratio CC50/EC50” value is listed as 10.1. In data set [3], the 50% cytotoxic concentration (CC50) at 168 h worked out at 518 µM.
The corresponding values for `COc1ccccc1NC(=O)c1cccnc1Sc1ccc([N+](=O)[O-])cc1` are 3.83, 3.57 and 525 µM.
Regarding `COc1ccccc1NC(=O)c1c(Sc2ccc([N+](=O)[O-])cc2)cccc1N1CCOCC1`, in data set [1], the pEC50 was 3.62.
Consider `COc1ccccc1NC(=O)c1c(N)cccc1Oc1ccc([N+](=O)[O-])cc1`, for which the negative logarithm of the EC50 (pEC50) in data set [1] was 4.02. In addition, the “Ratio CC50/EC50” value in data set [2] was determined as 2.14. Further, the half-maximal cytotoxic concentration (CC50) at 168 h in data set [3] stood at 202 µM.
The corresponding values for `COc1ccccc1NC(=O)c1cc(N(C)C)ccc1Sc1ccc([N+](=O)[O-])cc1` are 3.63, 0.781 and 182 µM.
The corresponding values for `COc1ccccc1NC(=O)c1c(N(C)C)cccc1S(=O)(=O)c1ccc([N+](=O)[O-])cc1` are 3.65, 1.94 and 439 µM.
For the molecule `COc1ccccc1NC(=O)c1cc(N)ccc1Sc1ccc([N+](=O)[O-])cc1`, the negative logarithm of the EC50 (pEC50) in data set [1] is 5.18.
With `COc1ccccc1NC(=O)c1c(NCC(N)=O)cccc1Sc1ccc([N+](=O)[O-])cc1`, the pEC50 in data set [1] is 4.38. For the same molecule, the “Ratio CC50/EC50” value in data set [2] came to 0.849. In addition, in data set [3], the CC50 at 168 h was 35.5 µM.
Consider `COc1ccccc1NC(=O)c1c(NCCBr)cccc1Sc1ccc([N+](=O)[O-])cc1`, for which the pEC50 in data set [1] was 3.66.
In the case of `COc1ccccc1NC(=O)c1c(NCCO)cccc1Sc1ccc([N+](=O)[O-])cc1`, the pEC50 in data set [1] is 4.36. In addition, the “Ratio CC50/EC50” value in data set [2] was found to be 6.08. Moreover, the CC50 at 168 h in data set [3] turned out to be 265 µM.
On the same counts, the results for `COc1ccccc1C(=O)Nc1nc(Cl)ncc1Sc1ccc([N+](=O)[O-])cc1` are 4.26, 8.78 and 480 µM.
For the molecule `COc1ccccc1NC(=O)c1c(NS(=O)(=O)c2ccc(C)cc2)cccc1S(=O)(=O)c1ccc([N+](=O)[O-])cc1`, the pEC50 in data set [1] was 3.76.
On the same count and under the same terms, the value for `COc1ccccc1NC(=O)c1c(NS(=O)(=O)c2ccccc2)cccc1S(=O)(=O)c1ccc([N+](=O)[O-])cc1` was 3.75.
For `COc1ccccc1NC(=O)c1cc(F)ccc1Sc1ccc([N+](=O)[O-])cc1`, the pEC50 in data set [1] was 3.60. The “Ratio CC50/EC50” value in data set [2] was 2.02. Moreover, in data set [3], the CC50 at 168 h came to 502 µM.
`COc1ccccc1NC(=O)c1cc([N+](=O)[O-])ccc1Sc1ccc([N+](=O)[O-])cc1`: in data set [1], the negative logarithm of the EC50 (pEC50) is 3.63.
On the same count and under the same terms, in the case of `COc1ccccc1NC(=O)c1c(Sc2ccc([N+](=O)[O-])cc2)cccc1[N+](=O)[O-]` it was 3.63; in that of `COc1ccccc1NC(=O)c1cc(C(F)(F)F)ccc1Sc1ccc([N+](=O)[O-])cc1`, 3.65.
Still for that read-out and setting: in the case of `COc1ccccc1NC(=O)c1c(NCCN)cccc1Sc1ccc([N+](=O)[O-])cc1` it was 4.34.

The pEC50 is the negative decadic logarithm of the EC50, by convention in mol/L. Usually CC50 stands for the concentration giving 50% cytotoxicity.
